The source of these data is publication PMC9890357 (Food Science of Animal Resources, 2023).

No end group written: not given here.

For series [1] the following is noted: synthetic ACE inhibitor drugs; ref Lee and Hur, 2017; cited from earlier work.
The target of series [2] is ACE (angiotensin I-converting enzyme) (Homo sapiens, UniProt P12821). Briefly: ACE inhibition activity. The class given is biochemical. The method, boiled down: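 Commercial ACE kit-WST run according to the manufacturer's protocol. The test compound was a peptide purified from an alcalase hydrolysate of velvet antler (<5 kDa ultrafiltration fraction, then Sephadex G-25, then reverse-phase HPLC) and lyophilized. Results are reported as mean±SD. Groups were compared by one-way ANOVA with Duncan's multiple range test, with significance at p<0.05.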
Chain of ACE (angiotensin I-converting enzyme) (P12821 30-1306, species assumed): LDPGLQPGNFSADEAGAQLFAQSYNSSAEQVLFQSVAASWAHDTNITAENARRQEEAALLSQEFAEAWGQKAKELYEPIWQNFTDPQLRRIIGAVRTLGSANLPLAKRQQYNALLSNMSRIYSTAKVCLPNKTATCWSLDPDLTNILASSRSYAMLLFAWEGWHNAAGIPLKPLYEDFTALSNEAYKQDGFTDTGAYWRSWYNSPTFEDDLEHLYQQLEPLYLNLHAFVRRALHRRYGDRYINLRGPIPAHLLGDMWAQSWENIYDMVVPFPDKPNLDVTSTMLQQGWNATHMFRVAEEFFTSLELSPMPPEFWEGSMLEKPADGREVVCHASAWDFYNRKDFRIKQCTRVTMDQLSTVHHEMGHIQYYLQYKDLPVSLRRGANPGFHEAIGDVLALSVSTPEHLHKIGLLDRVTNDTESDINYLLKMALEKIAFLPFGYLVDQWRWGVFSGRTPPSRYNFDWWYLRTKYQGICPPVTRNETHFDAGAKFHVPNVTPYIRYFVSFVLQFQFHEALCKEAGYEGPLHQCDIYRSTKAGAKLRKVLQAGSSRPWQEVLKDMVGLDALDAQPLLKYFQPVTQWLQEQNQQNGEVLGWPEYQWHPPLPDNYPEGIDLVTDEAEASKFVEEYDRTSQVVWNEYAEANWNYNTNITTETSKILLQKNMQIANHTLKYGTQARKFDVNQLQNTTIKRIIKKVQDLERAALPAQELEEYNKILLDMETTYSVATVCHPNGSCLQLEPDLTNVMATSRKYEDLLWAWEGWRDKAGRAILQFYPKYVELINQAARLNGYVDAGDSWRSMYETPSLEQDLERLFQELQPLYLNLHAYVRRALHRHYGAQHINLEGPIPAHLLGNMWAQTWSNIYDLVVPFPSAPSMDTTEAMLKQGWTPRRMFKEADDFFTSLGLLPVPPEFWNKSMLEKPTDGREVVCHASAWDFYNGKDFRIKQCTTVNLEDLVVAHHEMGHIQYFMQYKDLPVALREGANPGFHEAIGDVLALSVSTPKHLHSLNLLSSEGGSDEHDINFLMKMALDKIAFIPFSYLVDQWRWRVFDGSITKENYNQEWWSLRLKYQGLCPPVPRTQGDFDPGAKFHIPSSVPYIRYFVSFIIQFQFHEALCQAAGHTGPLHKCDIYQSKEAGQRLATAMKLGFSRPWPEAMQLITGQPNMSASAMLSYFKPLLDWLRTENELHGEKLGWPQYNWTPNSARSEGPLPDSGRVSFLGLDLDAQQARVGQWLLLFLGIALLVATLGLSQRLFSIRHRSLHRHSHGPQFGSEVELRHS

The next series has as its system ACE. Particulars: peptides with C-terminal Tyr residues; ref Chen et al., 2009; Erdmann et al., 2006; Ko et al., 2012; Liu et al., 2021; Yu et al., 2019; cited from earlier work.

Take `CCOC(=O)[C@H](CCc1ccccc1)N[C@H]1CCc2ccccc2N(CC(=O)O)C1=O` [benazepril]: the side effects result in series [1] is “headaches, insomnia, fatigue, and increased blood potassium levels”.

The IC50 is the concentration that inhibits the measured activity by half. Usually inhibition stands for the share of the control response that was lost under treatment. DNRYY [DNRYY, Asp-Asn-Arg-Tyr-Tyr]: half-maximal inhibition in series [2] (IC50) required 3.72 µM. For the same compound, in series [2] (read-out: ACE inhibition), the inhibition at 1.75 µM was 23.6%, the inhibition at 3.5 µM was found to be 48.1%, the inhibition at 7 µM was 69.8% and the inhibition at 14 µM was determined as 89.5%.

`CCOC(=O)[C@H](CCc1ccccc1)N[C@@H](C)C(=O)N1CCC[C@H]1C(=O)O` [enalapril]: in series [1], the side effects result was “headaches, insomnia, fatigue, and increased blood potassium levels”.

For Arg-Val-Tyr, the “ACE inhibitory activity (in words)” value with ACE is given as “potent ACE inhibitory activities”.

With Val-Tyr, in the series with ACE, the “ACE inhibitory activity (in words)” value is on record as “potent ACE inhibitory activities”.

With `C[C@H](CS)C(=O)N1CCC[C@H]1C(=O)O` [captopril], the side effects entry in series [1] is “headaches, insomnia, fatigue, and increased blood potassium levels”.

Consider Ile-Tyr, for which the “ACE inhibitory activity (in words)” value with ACE is reported as “potent ACE inhibitory activities”.

Take Met-Tyr: the “ACE inhibitory activity (in words)” value with ACE is recorded as “potent ACE inhibitory activities”.
